Data published in article PMC3667888 (Channels, 2013).
Where a chain is given by its changes, count along the chain named.

Tests used:
Type in all cases: cell-based
[1] = target: T1, Kv4.2 K318E mutant channels (co-injected with KChIP1b) (Rattus norvegicus, UniProt Q63881, K318E); test: Two-electrode voltage clamp, K318E mutant Kv4.2/KChIP1b in Xenopus oocytes; details: 10 µM AA
T1 sequence (Q63881 1-630 K318E): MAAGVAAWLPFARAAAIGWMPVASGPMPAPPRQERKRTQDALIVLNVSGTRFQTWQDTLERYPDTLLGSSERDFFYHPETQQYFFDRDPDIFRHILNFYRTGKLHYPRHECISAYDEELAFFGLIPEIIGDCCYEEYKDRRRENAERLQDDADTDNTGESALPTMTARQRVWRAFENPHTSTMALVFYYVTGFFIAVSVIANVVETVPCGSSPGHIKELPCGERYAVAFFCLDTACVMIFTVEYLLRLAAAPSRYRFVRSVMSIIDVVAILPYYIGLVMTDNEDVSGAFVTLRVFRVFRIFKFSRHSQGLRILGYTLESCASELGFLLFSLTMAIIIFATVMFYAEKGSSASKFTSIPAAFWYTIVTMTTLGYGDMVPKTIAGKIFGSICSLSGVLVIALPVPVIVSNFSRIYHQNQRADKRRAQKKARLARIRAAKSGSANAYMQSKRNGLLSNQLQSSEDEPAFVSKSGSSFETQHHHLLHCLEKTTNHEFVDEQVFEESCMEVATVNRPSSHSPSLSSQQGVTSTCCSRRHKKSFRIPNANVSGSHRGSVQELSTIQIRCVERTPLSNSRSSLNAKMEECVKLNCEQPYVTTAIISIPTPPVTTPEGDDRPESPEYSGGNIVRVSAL
In short: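 Xenopus oocytes co-expressing rat Kv4.2 (WT or mutant) with equimolar KChIP1b were recorded by two-electrode voltage clamp at room temperature. Peak conductance was calculated as G = I/(Vm − Vh), with Vh = −100 mV, and normalized to each cell's Gmax. It was plotted against step potential without and with 10 μM AA and fit to a first-order Boltzmann function to give V1/2 and slope.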

[2] = target: T2, Kv4.2 K318Q mutant channels (co-injected with KChIP1b) (Rattus norvegicus, UniProt Q63881, K318Q); test: Two-electrode voltage clamp, K318Q mutant Kv4.2/KChIP1b in Xenopus oocytes
T2 sequence (Q63881 1-630 K318Q): T1 sequence (Q63881 1-630 K318E) with E318Q
In short: (§1)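 Rat Kv4.2 (WT or QuikChange mutant) RNA co-injected equimolar with KChIP1b, 5–10 ng/oocyte, into Xenopus oocytes held 1–5 d at 17–19 °C. Two-electrode voltage clamp at room temperature in perfused Na/K methanesulfonate HEPES saline, pH 7.4–7.5, with P/−4 or P/−6 leak subtraction. Peak current at +40 mV (from −90 mV) after 10 min of 10 μM AA is expressed relative to pre-AA current. Mean ± SE, n = cells.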

[3] = target: T3, Kv4.2 V261F mutant channels (co-injected with KChIP1b) (Rattus norvegicus, UniProt Q63881, V261F); test: Two-electrode voltage clamp, V261F mutant Kv4.2/KChIP1b in Xenopus oocytes
T3 sequence (Q63881 1-630 V261F): T1 sequence (Q63881 1-630 K318E) with V261F, E318K
In short: as §1

[4] = read-out: inhibition of the peak K+ current

V1/2 of conductance-voltage curve with AA [1]: −25.2 mV | shift in V1/2 in the presence of AA [1]: +5 mV | slope factor (k) of Boltzmann fit with AA [1]: 7.1 | V1/2 of conductance-voltage curve with AA ([2]; 10 µM AA, K318Q): −8.6 mV | slope factor (k) of Boltzmann fit with AA ([2]; 10 µM AA, K318Q): 11.3 | inhibition at 10 µM [2, 4]: 12% | V1/2 of conductance-voltage curve with AA ([3]; 10 µM AA, V261F): −17.1 mV | slope factor (k) of Boltzmann fit with AA ([3]; 10 µM AA, V261F): 10.9 | inhibition at 10 µM [3, 4]: 18%
SMILES: CCCCC/C=C\C/C=C\C/C=C\C/C=C\CCCC(=O)O [AA, arachidonic acid]
inhibition of peak K+ current by AA, effect of mutation ([1]; 10 min): did not impair the inhibition of current by AA
